From ChEMBL document CHEMBL3994675, “Carbamylmethyl Mercaptoacetate Thioether: A Novel Scaffold for the Development of L1 Metallo-β-lactamase Inhibitors” (ACS Med Chem Lett, 2017)

Assays:
[1] = Inhibition of L1 (unknown origin) expressed in Escherichia coli DH10B harboring pBC SK(+)-L1 assessed as potentiation of cefazolin-induced antibacterial activity by measuring cefazolin MIC at 1024 ug/ml after 12 hrs macrodilution broth method
How it was run: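 Cefazolin MICs were read for E. coli DH10B carrying pBC SK(+)-L1 across a series of inhibitor concentrations. Cefazolin alone (no inhibitor) on the same strain served as the reference MIC. E. coli not expressing L1 was tested alongside as the susceptible comparator.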

[2] = system: Escherichia coli; experiment: Growth inhibition of Escherichia coli DH10B harboring pBC SK(+)-L1 at 1024 ug/ml after 12 hrs macrodilution broth method; parameters: species or system K-12 substr. DH10B
How it was run: (§1)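 Cefazolin MIC determined for E. coli DH10B carrying pBC SK(+)-L1 and for E. coli not expressing L1, with and without compound.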

[3] = Chemical stability in pH 5 Tris buffer after 4 days by UV-Visible spectral analysis; format: physicochemical; details: pH 5, 96 h
How it was run: (§2)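 Compounds incubated in aqueous solution at pH 5.0, 7.0 and 9.0 for 4 days; stability followed by UV-vis spectra.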

[4] = Inhibition of L1 (unknown origin) expressed in Escherichia coli BL21(DE3) using cefazolin as substrate by ITC
How it was run: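 Isothermal titration calorimetry at 25 °C with 5 nM L1, 160 μM cefazolin and inhibitor at 0–100 μM; hydrolysis progress monitored as heat flow. Rates from runs at different substrate concentrations plotted against substrate concentration at 0, 50 and 100 μM inhibitor.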

[5] = Inhibition of ImiS (unknown origin) expressed in Escherichia coli BL21(DE3) at 100 uM using imipenem as substrate preincubated for 30 mins followed by substrate addition by UV-Visible spectrophotometric method relative to control
How it was run: (§3)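 Purified enzyme preincubated with 100 μM inhibitor in its enzyme-specific buffer, then substrate added: 50 μM cefazolin for IMP-1 and L1, 40 μM imipenem for ImiS. Hydrolysis followed by UV-vis spectrophotometry. Preincubation times of 3–60 min were tested. % inhibition = activity without inhibitor (100%) minus residual activity.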

[6] = system: L929; experiment: Cytotoxicity against mouse L929 cells assessed as reduction in cell viability up to 400 uM after 48 hrs by CCK assay; format: cell-based; details: l929, 48 h
How it was run: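 L-929 mouse fibroblasts exposed to compound at 12.5, 25, 50, 100, 200 and 400 μM working concentrations; cell viability measured.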

[7] = Inhibition of ImiS (unknown origin) expressed in Escherichia coli BL21(DE3) at 100 uM using imipenem as substrate preincubated for 3 to 60 mins followed by substrate addition by UV-Visible spectrophotometric method relative to control; details: TDE = time-dependent effect; how it was run: as §3
[8] = Inhibition of L1 (unknown origin) expressed in Escherichia coli BL21(DE3) at 100 uM using cefazolin as substrate preincubated for 3 to 60 mins followed by substrate addition by UV-Visible spectrophotometric method relative to control; details: TDE = time-dependent effect; how it was run: as §3
[9] = system: Escherichia coli; experiment: Growth inhibition of Escherichia coli DH10B at 1024 ug/ml after 12 hrs macrodilution broth method; parameters: species or system K-12 substr. DH10B; how it was run: as §1
[10] = Inhibition of L1 (unknown origin) expressed in Escherichia coli BL21(DE3) at 100 uM using cefazolin as substrate preincubated for 30 mins followed by substrate addition by UV-Visible spectrophotometric method relative to control; how it was run: as §3
[11] = Chemical stability in pH 7 Tris buffer after 4 days by UV-Visible spectral analysis; format: physicochemical; details: pH 7, 96 h; how it was run: as §2
[12] = Chemical stability in pH 9 Tris buffer after 4 days by UV-Visible spectral analysis; format: physicochemical; details: pH 9, 96 h; how it was run: as §2
[13] = Inhibition of IMP1 (unknown origin) expressed in Escherichia coli BL21(DE3) at 100 uM using cefazolin as substrate preincubated for 30 mins followed by substrate addition by UV-Visible spectrophotometric method relative to control; how it was run: as §3
[14] = Inhibition of IMP1 (unknown origin) expressed in Escherichia coli BL21(DE3) at 100 uM using cefazolin as substrate preincubated for 3 to 60 mins followed by substrate addition by UV-Visible spectrophotometric method; details: TDE = time-dependent effect; how it was run: as §3
[15] = Inhibition of L1 (unknown origin) expressed in Escherichia coli BL21(DE3) using cefazolin as substrate preincubated for 30 mins followed by substrate addition by UV-Visible spectrophotometric method
How it was run: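 L1 IC50 measured in 30 mM Tris, pH 8.5, with cefazolin as substrate and inhibitor at 0.1–20 μM. Run in triplicate; mean ± SD reported.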

In the case of `Cc1ccc(NC(=O)CSCC(=O)[O-])cc1.[K+]`, the MIC [1] is reported as 16 µg/mL, the “growth inhibition (GI)” value [2] is reported as “Non-Toxic” and the Stability [3] is reported as “Stable”. The inhibition [4] was “Dose-dependent effect”, the inhibition [5] was 52% and the Activity [6] was “Non-Toxic”. The inhibition [7] was “Tde”, the inhibition [8] was “Tde” and the “growth inhibition (GI)” value [9] was “Non-Toxic”. The inhibition [10] was 97%, the Stability [11] was “Stable” and the Stability [12] was “Stable”. For the same molecule, the inhibition [13] was 37%, the inhibition [14] was “Tde” and the IC50 [15] was 410 nM. The inhibition [15] was “Dose-dependent effect”.
